Test results as given in paper PMC9257424 (The Journal of Biological Chemistry, 2022).
Entries after “also recorded” stand apart in the source; their conditions may differ.

Tests used:
[1] = system: L. blandensis dGTPase R37A; assay: Enzyme-coupled dGTPase activity assay, R37A mutant; type: biochemical, Leeuwenhoekiella blandensis; conditions: dATP titration at 1 mM dGTP
Procedure, shortened: (§1)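 Variants of residues 3–442 were made by site-directed mutagenesis, expressed in E. coli BL21(DE3), and purified by Ni–NTA and size exclusion. dATP was serially diluted into buffer containing 1 mM dGTP (100 mM Tris pH 8, 5 mM MgCl2, 125 μM MnCl2, 5 mM phosphate). Reactions started with 1:1 addition of a 2× mix (~120 nM monomer, PNP, XOD). A297 was read at 25 °C, converted to v0/[E]t, and kcat,app versus dATP was Hill-fitted for K1/2.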

[2] = target: T1, L. blandensis dGTPase (WT) (Leeuwenhoekiella blandensis, UniProt A3XHN1); assay: Enzyme-coupled dGTPase activity assay, WT enzyme; type: biochemical
T1 sequence (A3XHN1 3-442): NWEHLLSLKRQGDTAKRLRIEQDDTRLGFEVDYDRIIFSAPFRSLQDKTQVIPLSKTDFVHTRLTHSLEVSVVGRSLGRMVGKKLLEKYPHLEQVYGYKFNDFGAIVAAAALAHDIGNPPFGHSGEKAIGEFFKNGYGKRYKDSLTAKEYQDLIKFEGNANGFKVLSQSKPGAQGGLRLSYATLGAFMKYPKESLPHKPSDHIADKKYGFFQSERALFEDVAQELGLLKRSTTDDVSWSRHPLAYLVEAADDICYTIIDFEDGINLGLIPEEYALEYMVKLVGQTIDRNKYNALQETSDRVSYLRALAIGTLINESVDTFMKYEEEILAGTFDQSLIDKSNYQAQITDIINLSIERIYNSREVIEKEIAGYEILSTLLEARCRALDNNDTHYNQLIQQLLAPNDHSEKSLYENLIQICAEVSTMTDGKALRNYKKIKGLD

[3] = target: T1, L. blandensis dGTPase (WT); assay: HPLC dGTPase activity assay, WT enzyme; type: biochemical; conditions: mixture of eight standard dNTPs and NTPs, 1 mM each, 1 h
[4] = target: T2, L. blandensis dGTPase F40N (Leeuwenhoekiella blandensis, UniProt A3XHN1, F40N); assay: Enzyme-coupled dGTPase activity assay, F40N mutant; type: biochemical; conditions: dATP titration at 1 mM dGTP
T2 sequence (A3XHN1 3-442 F40N): T1 sequence (A3XHN1 3-442)
Procedure, shortened: as §1

[5] = target: T3, L. blandensis dGTPase R28A (Leeuwenhoekiella blandensis, UniProt A3XHN1, R28A); assay: Enzyme-coupled dGTPase activity assay, R28A mutant; type: biochemical; conditions: dATP titration at 1 mM dGTP
T3 sequence (A3XHN1 3-442 R28A): T1 sequence (A3XHN1 3-442)
Procedure, shortened: as §1

[6] = target: T4, L. blandensis dGTPase V74Q (Leeuwenhoekiella blandensis, UniProt A3XHN1, V74Q); assay: Enzyme-coupled dGTPase activity assay, V74Q mutant; type: biochemical
T4 sequence (A3XHN1 3-442 V74Q): T1 sequence (A3XHN1 3-442)
Procedure, shortened: as §1

[7] = target: Leeuwenhoekiella blandensis MED217 dGTPase (SAMHD1 homolog), wild type, residues 3 to 442 (Leeuwenhoekiella blandensis MED217); assay: cryo-EM structure
[8] = target: Leeuwenhoekiella blandensis MED217 dGTPase (SAMHD1 homolog), wild type, residues 3 to 442 (Leeuwenhoekiella blandensis MED217); assay: crystal structure

Compound: Nc1ncnc2c1ncn2[C@H]1C[C@H](O)[C@@H](COP(=O)(O)OP(=O)(O)OP(=O)(O)O)O1 [dATP]
- activation by dATP [1]: eliminate activation by dATP; also recorded: not activated by dATP
- EC50 [2]: 36 ± 3 µM
- increase of dGTPase kcat by dATP ([2]; WT, 500 µM dATP versus dGTP-only): ~50%
- fold activation of turnover rate by dATP ([2]; WT, calculated with n^H = 2, dGTP concentration at saturation): ~1.6 fold
- fold activation of turnover rate by dATP ([2]; WT, calculated with n^H = 2, dGTP less than ~160 µM): more than threefold
- n^H (Hill coefficient) of activation by dATP ([2]; WT, dATP titration at 1 mM dGTP): 1.3 ± 0.1
- hydrolysis as substrate [3]: not used as a substrate
- activation by dATP [4]: eliminated allosteric activation by dATP
- activation by dATP [5]: eliminate activation by dATP; also recorded: not activated by dATP
- EC50 [6]: 180 ± 16 µM

Compound: Leeuwenhoekiella blandensis MED217 dGTPase (SAMHD1 homolog), wild type, residues 3 to 442 (enzyme)
- stoichiometry N [7]: 6
- stoichiometry N [8]: 6
